{"source": "paper PMC7265153", "about": "(The Journal of infection, 2019)", "key": {"P. aeruginosa [1]": {"system": "P. aeruginosa", "assay_type": "cell-based", "conditions": "Pseudomonas aeruginosa", "outline": "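Extremely drug-resistant clinical isolates from patients with urinary tract infection. Species identification and susceptibility testing were done by microdilution on the automated breakpoint panel for non-fermenting Gram-negative bacteria. Colistin MIC was determined by microdilution in cation-adjusted Mueller-Hinton broth, with isolates scored susceptible at MIC ≤ 2 mg/L per CLSI.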"}, "XDR P. aeruginosa [2]": {"system": "XDR P. aeruginosa", "test": "Plasma AUC/MIC, fAUC/MIC of formed colistin and attainment of PK/PD targets", "assay_type": "in vivo, human"}, "Acute kidney injury": {"test": "Acute kidney injury", "assay_type": "in vivo, human", "conditions": "for AKI at EOT: F (Failure) / AKI at EOT: I (Injury) / AKI at EOT: R (Risk): among patients with AKI"}, "[3]": {"conditions": "cited from earlier work"}, "[4]": {"conditions": "in vivo; cited from earlier work"}, "XDR P. aeruginosa [5]": {"system": "XDR P. aeruginosa", "assay_type": "cell-based, Pseudomonas aeruginosa"}, "P. aeruginosa [6]": {"system": "P. aeruginosa", "conditions": "study performed in Spain; cited from earlier work"}, "MDR-GNB": {"system": "MDR-GNB", "conditions": "cited from earlier work"}, "XDR P. aeruginosa [7]": {"system": "XDR P. aeruginosa", "assay_type": "in vivo, human"}, "[8]": {"conditions": "CMS ≥ 6 million IU/day (n = 12)"}, "[9]": {"conditions": "included patients with clinical failure (n = 2)"}, "[10]": {"conditions": "all patients, RIFLE class among patients with AKI"}}, "note": "“And” between values parts separate entries of the source, which are not always exact repeats. Identical values can stand only once. Like-named read-outs stand apart in the source and are kept apart here. Where a SMILES comes first, the peptide text is derived from it. Bridges are numbered along the chain shown (N, C = ends). [ ]: non-standard residue; d: D form. The star is where a group is joined. X1 = CC[C@H](C)CCCCC(=O)*; Dab = NCC[C@H](N)C(=O)O", "data": [{"compound": "NCC[C@H](O)C(=O)N[C@@H]1C[C@H](N)[C@@H](O[C@H]2O[C@H](CN)[C@@H](O)[C@H](O)[C@H]2O)[C@H](O)[C@H]1O[C@H]1O[C@H](CO)[C@@H](O)[C@H](N)[C@H]1O", "note": "[amikacin]", "values": [{"measurement": "MIC", "setting": "P. aeruginosa [1]", "result": 16, "unit": "µg/mL"}]}, {"compound": "CC(C)(O/N=C(\\C(=O)N[C@@H]1C(=O)N2C(C(=O)[O-])=C(C[n+]3ccccc3)CS[C@H]12)c1csc(N)n1)C(=O)O", "note": "[ceftazidime]", "values": [{"measurement": "MIC", "setting": "P. aeruginosa [1]", "result": 16, "unit": "µg/mL"}]}, {"compound": "CC[C@H](C)CCCCC(=O)N[C@@H](CCN)C(=O)N[C@H](C(=O)N[C@@H](CCN)C(=O)N[C@H]1CCNC(=O)[C@H]([C@@H](C)O)NC(=O)[C@H](CCN)NC(=O)[C@H](CCN)NC(=O)[C@H](CC(C)C)NC(=O)[C@@H](CC(C)C)NC(=O)[C@H](CCN)NC1=O)[C@@H](C)O", "note": "[colistin] (X1-[Dab]T[Dab][Dab][Dab][dL]L[Dab][Dab]T; lactam 4-C)", "values": [{"measurement": "patients with microbiological clearance who had reached an AUC/MIC of 60 mg·h/L", "setting": "XDR P. aeruginosa [2]; 7/19 patients", "result": 36.8, "unit": "%"}, {"measurement": "patients with pyelonephritis reaching Css,avg above 2.5 mg/L", "setting": "XDR P. aeruginosa [2]; 9 patients diagnosed with pyelonephritis", "result": "none of them reached a Css,avg above 2.5 mg/L"}, {"measurement": "patients with pyelonephritis achieving AUC/MIC > 60 mg·h/L", "setting": "XDR P. aeruginosa [2]; 9 patients diagnosed with pyelonephritis, 1 patient", "result": 11.1, "unit": "%"}, {"measurement": "AUC/MIC > 60 mg∙h/L", "setting": "XDR P. aeruginosa [2]; CMS < 3 million IU/day (n = 6)", "result": "2 (33.3) n (%)"}, {"measurement": "AUC/MIC > 60 mg∙h/L", "setting": "XDR P. aeruginosa [2]; CMS ≥ 3 million IU/day (n = 9)", "result": "1 (11.1) n (%)"}, {"measurement": "AUC/MIC > 60 mg∙h/L", "setting": "XDR P. aeruginosa [2]; [8]", "result": "5 (41.7) n (%)"}, {"measurement": "AUC/MIC > 60 mg∙h/L", "setting": "XDR P. aeruginosa [2]; CMS ≥ 9 million IU/day (n = 6)", "result": "3 (50) n (%)"}, {"measurement": "AUC/MIC ≥ 60 mg∙h/L", "setting": "XDR P. aeruginosa [2]; all patients n = 33", "result": "11 (33.3) n (%)"}, {"measurement": "fAUC/MIC", "setting": "XDR P. aeruginosa [2]; all patients n = 33, unbound fraction 0.5, mean ± standard deviation, SD", "result": "30.2 ± 28.2"}, {"measurement": "fAUC/MIC", "setting": "XDR P. aeruginosa [2]; included patients with clinical cure (n = 31), median (interquartile range)", "result": "21.5 (5.04–124.8)"}, {"measurement": "Css > 2,5 mg/L", "setting": "XDR P. aeruginosa [2]; [9]", "result": "1 (50) 1 (50) n (%)"}, {"measurement": "fAUC/MIC", "setting": "XDR P. aeruginosa [2]; included patients with clinical failure (n = 2), median (interquartile range)", "result": "47.4 (7.44–87.4)"}, {"measurement": "Css > 2,5 mg/L", "setting": "XDR P. aeruginosa [2]; patients treated with colistin alone, clinical cure (n=17)", "result": "1 (5.9) n (%)"}, {"measurement": "fAUC/MIC", "setting": "XDR P. aeruginosa [2]; patients treated with colistin alone, clinical cure (n=17), median (interquartile range)", "result": "16.8 (4.8–81.6)"}, {"measurement": "fAUC/MIC", "setting": "XDR P. aeruginosa [2]; patients with AKI at EOT (n = 10), median (interquartile range)", "result": "48.4 (14.4–124.8)"}, {"measurement": "fAUC/MIC", "setting": "XDR P. aeruginosa [2]; patients without AKI at EOT (n = 23), median (interquartile range)", "result": "13.7 (4.8–58.1)"}, {"measurement": "Odds ratio (95% CI) of Css for nephrotoxicity at EOT", "setting": "Acute kidney injury; multivariate logistic regression, P = 0.074", "result": "4.36 (0.86–20)"}, {"measurement": "patients with colistin in urine much higher than in plasma", "setting": "[3]; 11 of 12 patients treated with CMS", "result": 91.7, "unit": "%"}, {"measurement": "concentrations of formed colistin in urine", "setting": "[3]; 12 patients treated with CMS, maximum", "result": "up to 95.4 mg/L"}, {"measurement": "concentrations of formed colistin in plasma", "setting": "[3]; 12 patients treated with CMS, median (IQR <0.2–1.4 mg/L)", "result": 900, "unit": "ng/mL"}, {"measurement": "half-life", "setting": "[3]; assumed for reaching steady state", "result": "approximately 14 h"}, {"measurement": "unbound fraction for colistin in human plasma", "setting": "[3]; human plasma", "result": 0.5}, {"measurement": "Css,avg associated with a higher risk of AKI at EOT", "setting": "[4]", "result": "> 2420", "unit": "ng/mL"}, {"measurement": "rate of colistin-associated nephrotoxicity", "setting": "[4]", "result": "40–50%"}, {"measurement": "MIC50", "setting": "XDR P. aeruginosa [5]", "result": 0.5, "unit": "µg/mL"}, {"measurement": "MIC90", "setting": "XDR P. aeruginosa [5]", "result": 2, "unit": "µg/mL"}, {"measurement": "MIC50/90 values", "setting": "P. aeruginosa [6]", "result": 2, "unit": "µg/mL"}, {"measurement": "clinical cure rate in patients diagnosed with UTI", "setting": "MDR-GNB; retrospective study, low-dose colistin", "result": 83.3, "unit": "%"}, {"measurement": "emergence of colistin-resistant isolates", "setting": "XDR P. aeruginosa [7]; during the next 30 days after treatment", "result": "no colistin-resistant isolates were detected"}]}, {"compound": "C[C@@H](O)[C@H]1C(=O)N2C(C(=O)O)=C(S[C@@H]3CN[C@H](C(=O)N(C)C)C3)[C@H](C)[C@H]12", "note": "[meropenem]", "values": [{"measurement": "MIC", "setting": "P. aeruginosa [1]", "result": "≥ 8", "unit": "µg/mL"}]}, {"compound": "Colistimethate sodium [CMS]", "values": [{"measurement": "AKI at EOT", "setting": "Acute kidney injury; CMS < 3 million IU/day (n = 6)", "result": "2 (33.3) n (%)"}, {"measurement": "AKI at EOT: F (Failure)", "setting": "Acute kidney injury; CMS < 3 million IU/day (n = 6)", "result": "0 (0) n (%)"}, {"measurement": "AKI at EOT: I (Injury)", "setting": "Acute kidney injury; CMS < 3 million IU/day (n = 6)", "result": "1 (50) n (%)"}, {"measurement": "AKI at EOT: R (Risk)", "setting": "Acute kidney injury; CMS < 3 million IU/day (n = 6)", "result": "1 (50) n (%)"}, {"measurement": "AKI at EOT", "setting": "Acute kidney injury; CMS ≥ 3 million IU/day (n = 9)", "result": "3 (33.3) n (%)"}, {"measurement": "AKI at EOT: F (Failure)", "setting": "Acute kidney injury; CMS ≥ 3 million IU/day (n = 9)", "result": "1 (33.3) n (%)"}, {"measurement": "AKI at EOT: I (Injury)", "setting": "Acute kidney injury; CMS ≥ 3 million IU/day (n = 9)", "result": "2 (66.6) n (%)"}, {"measurement": "AKI at EOT: R (Risk)", "setting": "Acute kidney injury; CMS ≥ 3 million IU/day (n = 9)", "result": "0 (0) n (%)"}, {"measurement": "AKI at EOT", "setting": "Acute kidney injury; [8]", "result": "4 (33.3) n (%)"}, {"measurement": "AKI at EOT: F (Failure)", "setting": "Acute kidney injury; [8]", "result": "0 (0) n (%)"}, {"measurement": "AKI at EOT: I (Injury)", "setting": "Acute kidney injury; [8]", "result": "3 (75) n (%)"}, {"measurement": "AKI at EOT: R (Risk)", "setting": "Acute kidney injury; [8]", "result": "1 (25) n (%)"}, {"measurement": "AKI at EOT", "setting": "Acute kidney injury; CMS ≥ 9 million IU/day (n = 6)", "result": "1 (16.7) n (%)"}, {"measurement": "AKI at EOT: F (Failure)", "setting": "Acute kidney injury; CMS ≥ 9 million IU/day (n = 6)", "result": "1 (100) n (%)"}, {"measurement": "AKI at EOT: I (Injury)", "setting": "Acute kidney injury; CMS ≥ 9 million IU/day (n = 6)", "result": "0 (0) n (%)"}, {"measurement": "AKI at EOT: R (Risk)", "setting": "Acute kidney injury; CMS ≥ 9 million IU/day (n = 6)", "result": "0 (0) n (%)"}, {"measurement": "AKI at the end of treatment", "setting": "Acute kidney injury; all patients n = 33, RIFLE criteria", "result": "10 (30.3%) n (%) and 10 (30.3) n (%)"}, {"measurement": "AKI at the end of treatment: F (Failure)", "setting": "Acute kidney injury; [10]", "result": "2 (22.2) n (%)"}, {"measurement": "AKI at the end of treatment: I (Injury)", "setting": "Acute kidney injury; [10]", "result": "5 (55.5) n (%)"}, {"measurement": "AKI at end of treatment", "setting": "Acute kidney injury; included patients with clinical cure (n = 31)", "result": "9 (29) n (%)"}, {"measurement": "AKI at end of treatment", "setting": "Acute kidney injury; [9]", "result": "1 (50) n (%)"}, {"measurement": "CMS dose eliminated in the urine", "setting": "[3]", "result": "60–70%"}, {"measurement": "rate of CMS conversion into colistin", "setting": "[3]; young volunteers, single dose of 1 million IU (80 mg) CMS", "result": 30, "unit": "%"}, {"measurement": "CMS excreted in urine", "setting": "[3]; young volunteers, single dose of 1 million IU (80 mg) CMS, on average", "result": 70, "unit": "%"}, {"measurement": "Clinical cure", "setting": "MDR-GNB; 13 patients with UTI caused by XDR P. aeruginosa", "result": 84.6, "unit": "%"}, {"measurement": "rate of clinical cure in UTI caused by MDR-GNB", "setting": "MDR-GNB; recent clinical studies", "result": "50 to 92", "unit": "%"}, {"measurement": "Clinical cure in patients with pyelonephritis", "setting": "XDR P. aeruginosa [7]; 9 patients diagnosed with pyelonephritis, six (66.7%) on combined therapy", "result": "All of them achieved clinical cure"}, {"measurement": "Microbiological clearance", "setting": "XDR P. aeruginosa [7]; 23 patients with microbiological follow up", "result": "19 (82.6) n (%)"}, {"measurement": "Clinical cure", "setting": "XDR P. aeruginosa [7]; CMS < 3 million IU/day (n = 6)", "result": "6 (100) n (%)"}, {"measurement": "Clinical cure", "setting": "XDR P. aeruginosa [7]; CMS ≥ 3 million IU/day (n = 9)", "result": "8 (88.9) n (%)"}, {"measurement": "Clinical cure", "setting": "XDR P. aeruginosa [7]; [8]", "result": "11 (91.7) n (%)"}, {"measurement": "Clinical cure", "setting": "XDR P. aeruginosa [7]; CMS ≥ 9 million IU/day (n = 6)", "result": "6 (100) n (%)"}, {"measurement": "Clinical cure", "setting": "XDR P. aeruginosa [7]; all patients n = 33 (42.4% on combined antibiotic therapy)", "result": "31 (93.9) n (%)"}]}]}
